Experimental data: article PMC3040456 (Current Chemical Genomics, 2010)
Read-outs that look alike come from different tables or passages of the source.

How the values were obtained:
rice α-glucosidase (GAA) = assay: α-glucosidase; format: biochemical; settings: enzyme 8 nM, substrate 160 μM
Procedure, shortened: (§1)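 Enzyme (2 μl), then 23 nl test compound in DMSO, then 1 μl 4MU substrate; 30 min at 21 °C, NaOH/glycine stop (pH 11.6), fluorescence at ex 365/em 440 nm. Enzymes stored in 30% glycerol at -80°C. GC: clinical imiglucerase, 1.9 nM, 800 μM 4MU-β-Glc, citrate/phosphate pH 5.9. GAA: 8 nM, 160 μM 4MU-α-glc, same buffer titrated to pH 5.0.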

[1] = molecular target: T1, human recombinant glucocerebrosidase (GC) (Homo sapiens, UniProt P04062, R534H); assay: glucocerebrosidase; format: biochemical
T1 sequence (P04062 40-536 R534H): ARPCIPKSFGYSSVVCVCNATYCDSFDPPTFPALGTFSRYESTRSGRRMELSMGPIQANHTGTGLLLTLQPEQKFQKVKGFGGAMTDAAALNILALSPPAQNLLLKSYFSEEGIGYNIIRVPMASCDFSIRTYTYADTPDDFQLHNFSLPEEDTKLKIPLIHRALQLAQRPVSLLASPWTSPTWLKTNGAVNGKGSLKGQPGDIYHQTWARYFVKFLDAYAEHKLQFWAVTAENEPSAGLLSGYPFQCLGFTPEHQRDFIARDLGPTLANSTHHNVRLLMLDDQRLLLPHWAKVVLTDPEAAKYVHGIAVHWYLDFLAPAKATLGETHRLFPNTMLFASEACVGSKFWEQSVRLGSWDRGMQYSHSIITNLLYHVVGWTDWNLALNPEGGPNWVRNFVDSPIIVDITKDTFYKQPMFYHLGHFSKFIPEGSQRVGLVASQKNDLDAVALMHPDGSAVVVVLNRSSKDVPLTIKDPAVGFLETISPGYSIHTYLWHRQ
Procedure, shortened: as §1

[2] = molecular target: T2, α-Galactosidase A from green coffee beans (Coffea arabica, UniProt Q42656); assay: GLA enzyme assay with 4MU-α-Gala, purified enzyme from green coffee beans; format: biochemical; settings: for selectivity for GLA over GC (words): GLA vs GC; for inhibitory activity against GLA in qHTS and confirmation: bioactive 6,160 compound set; for IC50: read-out: IC50 for GLA, coffee bean GLA 1 nM, 40 μM 4MU-α-Gala, pH 5.9
GLA = settings: cited from earlier work
[3] = molecular target: T3, GLA in human spleen homogenate (Homo sapiens, UniProt P06280); assay: qHTS with GLA in human spleen homogenate; format: biochemical; settings: human spleen homogenate screen
T3 sequence (P06280 32-429): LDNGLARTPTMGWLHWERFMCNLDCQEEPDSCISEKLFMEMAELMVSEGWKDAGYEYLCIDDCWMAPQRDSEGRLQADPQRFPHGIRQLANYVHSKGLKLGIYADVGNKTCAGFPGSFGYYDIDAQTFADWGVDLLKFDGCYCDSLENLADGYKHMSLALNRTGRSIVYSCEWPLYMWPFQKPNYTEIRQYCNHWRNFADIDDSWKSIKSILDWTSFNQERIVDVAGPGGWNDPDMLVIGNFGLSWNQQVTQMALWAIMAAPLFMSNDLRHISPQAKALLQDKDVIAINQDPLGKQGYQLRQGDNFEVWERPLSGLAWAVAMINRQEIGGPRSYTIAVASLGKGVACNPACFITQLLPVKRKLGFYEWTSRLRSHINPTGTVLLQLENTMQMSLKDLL

human recombinant GLA = molecular target: T4, human recombinant GLA (Homo sapiens, UniProt P06280); assay: qHTS with human recombinant GLA; format: biochemical; settings: human recombinant GLA screen
T4 sequence (P06280 32-429): T3 sequence (P06280 32-429)

[4] = molecular target: T2, α-Galactosidase A from green coffee beans; assay: GLA enzyme kinetics assay; format: biochemical
[5] = read-out: IC50 for GC, enzyme 1.9 nM, substrate 800 μM

T2 sequence (Q42656 16-378): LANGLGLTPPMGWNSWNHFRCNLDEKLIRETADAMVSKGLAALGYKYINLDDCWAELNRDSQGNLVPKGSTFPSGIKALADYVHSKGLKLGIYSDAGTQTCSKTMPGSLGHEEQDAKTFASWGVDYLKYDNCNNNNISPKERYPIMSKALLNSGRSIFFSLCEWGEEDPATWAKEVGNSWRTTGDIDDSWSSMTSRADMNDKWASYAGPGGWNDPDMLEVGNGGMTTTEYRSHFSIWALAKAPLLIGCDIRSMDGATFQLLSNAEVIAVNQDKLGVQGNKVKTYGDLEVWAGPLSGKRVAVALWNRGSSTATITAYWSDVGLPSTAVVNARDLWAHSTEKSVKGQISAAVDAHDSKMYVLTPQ

Q: With CC(=O)[O][Hg][c]1ccccc1 [phenylmercuric acetate] as the molecule, how does the “inhibition of GAA” value (rice α-glucosidase (GAA)) read?
A: Its value is “did not inhibit GAA”.

Q: And the IC50 [1, 5]?
A: Its IC50 is 0.082 µM.

Q: What about the “selectivity for GLA over GC (words)” value [2] of the same molecule?
A: Its value is “not selective for GLA”.

Q: What about the “selectivity for GLA over GC (words)” value ([2]; listed as Phenylmercuric acetate) of the same molecule?
A: The value was “significantly more potent against GC than GLA”.

Q: What about the “inhibitory activity against GLA in qHTS and confirmation” value [2] of the same molecule?
A: Its value is “relatively high inhibitory activity”.

Q: What about the IC50 [2] of the same molecule?
A: The IC50 was 7.42 µM.

Q: Which IC50 (GLA; read-out: reported IC50 value) does the source give for OC[C@H]1NC[C@H](O)[C@@H](O)[C@H]1O [DGJ, 1-deoxygalactonojirimycin] here?
A: Its IC50 is 0.003 µM.

Q: Which “activity with the human enzyme” value [3] does the source give for Cc1c(OCC(F)(F)F)ccnc1C[S+]([O-])c1nc2ccccc2[nH]1 (stereo not drawn) [lansoprazole] here?
A: Its value is “not active”.

Q: What about the “activity with the human enzyme” value (human recombinant GLA) of the same molecule?
A: Its value is “not active”.

Q: And the Ki [4]?
A: Its Ki is 5.5 µM.

Q: And the type of inhibition ([4]; Lineweaver-burk plot)?
A: Its type of inhibition is “mixed type of inhibition”.

Q: And the “inhibition of GAA” value (rice α-glucosidase (GAA))?
A: The value was “did not inhibit GAA”.

Q: What about the IC50 [1] of the same molecule?
A: Its IC50 is 122 µM.

Q: And the “selectivity for GLA over GC (words)” value [2]?
A: Its value is “showed selectivity for GLA over GC”.

Q: What about the “inhibitory activity against GLA in qHTS and confirmation” value [2] of the same molecule?
A: The value was “relatively high inhibitory activity”.

Q: For C[C@H](CCC(=O)NCCS(=O)(=O)O)[C@H]1CC[C@H]2[C@@H]3[C@H](O)C[C@@H]4C[C@H](O)CC[C@]4(C)[C@H]3C[C@H](O)[C@]12C [sodium taurocholate], which “effect on GLA activity” value ([2]; titration 0.15 to 40 mM) is on record?
A: Its value is “decreased the GLA activity”.

Q: What does the source list for O=C([O-])c1ccccc1-c1c2cc(Br)c(=O)cc-2oc2[c]([Hg+])c([O-])c(Br)cc12.[Na+].[Na+].[OH-] [merbromin]?
A: inhibition of GAA (rice α-glucosidase (GAA)): slightly inhibited GAA; IC50 [1, 5]: 0.63 µM; selectivity for GLA over GC (words) [2]: not selective for GLA; selectivity for GLA over GC (words) ([2]; listed as Merbromin): more potent against GC than GLA; inhibitory activity against GLA in qHTS and confirmation [2]: relatively high inhibitory activity; IC50 [2]: 1.38 µM

Q: Which Km ([4]; pH 4.5) does the source give for Cc1cc(=O)oc2cc(O[C@H]3O[C@H](CO)[C@H](O)[C@H](O)[C@H]3O)ccc12 [4MU-α-Gala, 4-methylumbelliferyl-α-D-galactopyranoside] here?
A: The Km was 102 µM.

Q: And the Vmax ([4]; pH 4.5)?
A: Its Vmax is 2.76 pmol/min.

Q: What about the Km ([4]; pH 5.9, 1 nM enzyme) of the same molecule?
A: The Km was 144 µM.

Q: And the Vmax ([4]; pH 5.9, 1 nM enzyme)?
A: The Vmax was 5.74 pmol/min.

Q: And the Km (GLA; same substrate, pH 6.5)?
A: The Km was 239 µM.
